SMILES strings stand for the structures.

Series [1] in a line: Subacute toxicity in BALB/c mouse assessed as effect on liver weight at 25 to 250 mg/kg, IG measured daily for 30 days. The format is organism-based. Particulars: in vivo, po, 720 h, dose 25-250 mg/kg, time 30 day; call rule not given here.
Series [2] is described as follows: Subacute toxicity in BALB/c mouse assessed as reduction in […] level at 25 to 250 mg/kg, IG measured daily for 30 days. The format is organism-based. Particulars: in vivo, po, 720 h, dose 25-250 mg/kg, time 30 day. Put shortly:
(§1)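 Dosing was daily intragastric 25 or 250 mg/kg in 1% starch gel (0.2 ml/20 g) for 30 days in male Balb/C mice, 17 per group, with starch gel controls. After the final dose, mice were fasted for 2 h with water available, then bled. Serum was clotted for 30 min at room temperature and centrifuged at 3500 rpm. Total protein, urea, creatinine, AST, ALT and alkaline phosphatase were assayed and compared by Mann-Whitney with Holm-Šídák, p < 0.05.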

Series [3] is described as follows: Selectivity index, ratio of CC50 for cytotoxicity against human TZM-bl cells assessed as reduction in cell viability by MTS assay to EC50 for antiviral activity against wild type HIV1 IIIB infected in human TZM-bl cells. The class given is toxicity, cell-based. To be noted: read-out: Ratio CC50/EC50. Background: Tetrazolium dyes change colour on reduction, which living cells bring about.

Series [4] can be described thus: AUC (0 to infinity) in BALB/c mouse plasma at 250 mg/kg, IG measured at 0.5 to 24 hrs by HPLC-MS analysis. The format is ADME, organism-based. Also on record: time 0.5-24 hrs, dose 250 mg/kg, route ig. To be noted: in vivo, po. Put shortly: (§2)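 Mice averaging 20 g (24 animals) were fasted 1 h before and 1 h after dosing. They received 250 mg/kg as 0.5 ml suspension in 1% CMC, 0.05% Tween 80 by intragastric intubation. Blood and brain were taken after decapitation at 0.5, 1, 2, 3, 5, 8 and 24 h (3 per time point). Plasma was frozen at -20°C and brain at -120 °C. Quantification was by UPLC-HRMS (ESI+, EIC m/z 476.0691) against plasma-matrix standards. Parameters were derived by noncompartmental analysis; LLOQ 5 ng/ml, with values below it set to 2.5.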

Series [5] in a line: Subacute toxicity in BALB/c mouse assessed as effect on spleen weight at 25 to 250 mg/kg, IG measured daily for 30 days. To be noted: in vivo, po, 720 h, dose 25-250 mg/kg, time 30 day. The format is organism-based.
Series [6] in a line: Selectivity ratio of IC50 for antiviral activity against wild type HIV1 IIIB infected in human TZM-bl cells to IC50 for antiviral activity against HIV1 harboring Y181C mutant infected in human TZM-bl cells. The format is toxicity, cell-based. To be noted: human immunodeficiency virus 1. Put shortly:
(§3)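 TZM-bl cells (2x10⁵/mL) with 15 µg/mL DEAE-dextran were infected with HIV-1 IIIB, A17 (K103N/Y181C) IIIB variant, or NL4-3-based NNRTI-resistant mutants. Compound was present at 0.05–500 nM (DMSO held constant, 0.005% or 0.05%) for 48 hr at 37°C, 5% CO₂.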

Series [7] has as its system Human immunodeficiency virus 1. Briefly: Antiviral activity against HIV1 harboring A17 mutant infected in human TZM-bl cells. Particulars: Human immunodeficiency virus 1, TZM-bl. The class given is functional, organism-based. Put shortly:
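TZM-bl cells (2x10⁵/mL) were infected with mutant virus in the presence of 15 µg/mL DEAE-dextran. A17 (IIIB variant) was grown in H9 cells; the other mutants were NL4-3-based plasmids transfected into 293T cells, then expanded in H9 cells. Compounds were tested at 0.05–500 nM (DMSO constant within an assay) for 48 hr at 37°C. Read-out was luciferase RLU from lysed cells, with at least 6 replicates over multiple days.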

Series [8] is described as follows: Safety index, ratio of TC10 for neurotoxicity in mouse primary neurons assessed as loss of MAP-2 intensity to EC50 for antiviral activity against wild type HIV1 IIIB infected in human TZM-bl cells. The class given is toxicity, cell-based. Put shortly: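 Primary neuronal cultures from cortex/hippocampus of E16 CD1 mouse embryos (>95% neurons). Cells were then methanol:acetic acid-fixed and MAP-2 stained, and intensity was image-quantified. S-index = TC10/(100×EC50 vs HIV-1 IIIB in TZM-bl).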

Series [9] in a line: Subacute toxicity in BALB/c mouse assessed as reduction in total protein level at 25 to 250 mg/kg, IG measured daily for 30 days. The class given is organism-based. Particulars: in vivo, po, 720 h, dose 25-250 mg/kg, time 30 day. Put shortly: as §1
Series [10] in a line: Selectivity ratio of IC50 for antiviral activity against wild type HIV1 IIIB infected in human TZM-bl cells to IC50 for antiviral activity against HIV1 harboring A17 mutant infected in human TZM-bl cells. The format is toxicity, cell-based. To be noted: human immunodeficiency virus 1. Put shortly:
as §3

A short description of series [11]: Subacute toxicity in BALB/c mouse assessed as pathological change in stomach at 25 to 250 mg/kg, IG measured daily for 30 days by H and E staining based histological analysis. The format is organism-based. To be noted: in vivo, po, 720 h, dose 25-250 mg/kg, time 30 day. Put shortly:
(§4)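 Male Balb/C mice (17 per group) received 25 or 250 mg/kg intragastrically in 1% starch gel once daily for 30 days, against starch gel controls. Internal organs were examined macroscopically after the study. Sections were paraffin-embedded and stained with hematoxylin and eosin.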

Series [12] in a line: Subacute toxicity in BALB/c mouse assessed as reduction in WBC count at 25 to 250 mg/kg, IG measured daily for 30 days. To be noted: in vivo, po, 720 h, dose 25-250 mg/kg, time 30 day. The format is organism-based.
Series [13] is described as follows: Subacute toxicity in BALB/c mouse assessed as pathological change in lungs at 25 to 250 mg/kg, IG measured daily for 30 days by H and E staining based histological analysis. The format is organism-based. Particulars: in vivo, po, 720 h, dose 25-250 mg/kg, time 30 day. In short, it runs like this:
as §4

Series [14] is described as follows: Acute toxicity in BALB/c mouse at 2000 mg/kg, IG measured for 14 days. The format is organism-based. Particulars: in vivo, po, 336 h, time 14 day. In short, it runs like this: (§5)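 Male Balb/C mice, 5–6 weeks old and 19–21 g, were deprived of food and water for 1.5–2 h. They were given a single intragastric 2000 mg/kg dose at 0.5 ml/20 g, prepared just before use. Controls received 0.5 ml of 1% starch gel intragastrically. There were 5 mice per group, observed for 14 days for condition and weight; weight was compared by Šídák's multiple comparisons test.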

Series [15] can be described thus: Subacute toxicity in BALB/c mouse assessed as effect on pancreas weight at 25 to 250 mg/kg, IG measured daily for 30 days. Particulars: in vivo, po, 720 h, dose 25-250 mg/kg, time 30 day. The format is organism-based.
The nature of series [16]: Acute toxicity in BALB/c mouse assessed as body weight gain at 2000 mg/kg, IG measured for 14 days. To be noted: in vivo, po, 336 h, time 14 day. The class given is organism-based. In short, it runs like this: as §5
Another series has as its system TZM. The series can be described thus: Cytotoxicity against human TZM-bl cells assessed as reduction in viability incubated for 48 hrs by CellTiter-Blue cell viability assay. In general terms: The colour change of resazurin is a common sign of viable cells or microbes.
Series [17] can be described thus: Subacute toxicity in BALB/c mouse assessed as reduction in urea level at 25 to 250 mg/kg, IG measured daily for 30 days. Particulars: in vivo, po, 720 h, dose 25-250 mg/kg, time 30 day. The format is organism-based. Put shortly: as §1
Series [18] can be described thus: Subacute toxicity in BALB/c mouse assessed as reduction in aminotransferases level at 25 to 250 mg/kg, IG measured daily for 30 days. The format is organism-based. To be noted: in vivo, po, 720 h, dose 25-250 mg/kg, time 30 day. In short, it runs like this:
as §1

The nature of series [19]: Cmax in BALB/c mouse brain at 250 mg/kg, IG measured at 0.5 to 24 hrs by HPLC-MS analysis. Also on record: time 0.5-24 hrs, dose 250 mg/kg, route ig. To be noted: po. The format is ADME, organism-based. Put shortly: as §2
Series [20] can be described thus: Subacute toxicity in BALB/c mouse assessed as pathological change in heart at 25 to 250 mg/kg, IG measured daily for 30 days by H and E staining based histological analysis. The class given is organism-based. Particulars: in vivo, po, 720 h, dose 25-250 mg/kg, time 30 day. Put shortly:
as §4

For orientation: AUC means concentration integrated over time. Higher therefore signals high exposure. In general, EC50 refers to the concentration that produces a half-maximal response. A low value points to an effect from little substance. As usually defined, the IC50 is the midpoint of a concentration-inhibition curve. Lower therefore signals greater potency in that assay. By CC50 is commonly meant the concentration at which the toxic effect on the cells reaches its halfway point. As to `N#C/C=C/c1ccc2c(S(=O)(=O)n3nc(Nc4ccc(C#N)c(Cl)c4)nc3N)cccc2c1`, the Activity entry in series [1], in series [2], in series [5], in series [9], in series [11] and in series [12] was “Non-Toxic” in each case. Also, the Activity result in series [13] is listed as “Non-Toxic”; in [14], “Non-Toxic”; in series [15], “Non-Toxic”; in series [16], “Non-Toxic”; in [17] it was “Non-Toxic”; in series [18], “Toxic”. In addition, in series [20], the Activity entry is listed as “Non-Toxic”. In series [3], the selectivity ratio worked out at 10000. Moreover, in series [4], the exposure (AUC) stood at 427.7 µg·h/mL. In addition, the “Ratio IC50” value in series [6] was 16; in series [10], 5.6. In series [7], this molecule came in with an EC50 of 0.689 nM. In series [7], this molecule showed a 50% inhibitory concentration (IC50) of 1.3 nM. For the same molecule, the Ratio result in [8] is “Not Active”. Also, the CC50 in the series with TZM is 4.8 µM. The molecule further returned a Cmax in [19] of 40.3 ng/100 mg.

Values taken from ChEMBL document CHEMBL5338759, “N-Phenyl-1-(phenylsulfonyl)-1H-1,2,4-triazol-3-amine as a New Class of HIV-1 Non-nucleoside Reverse Transcriptase Inhibitor” (J Med Chem, 2023).
